Laboratory results reported in ChEMBL document CHEMBL5303300, “EUbOPEN Chemogenomics Library - Multiplex” (2023).
Values joined by “and” are separate entries in the source; they are usually repeats but may differ in a detail not shown here. Equal values may be shown once.

Test system: U2OS
Assay: Multiplex assay against U2OS
Format: toxicity, cell-based
Conditions: human, number of replicates 2
Outline: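 Compound was added to live cells that had been stained at seeding with Hoechst33342, BioTracker Green Microtubule Cytoskeleton Dye, MitoTracker Red and Annexin V Alexa Fluor 680, and imaging followed on a CQ1 microscope at 37°C and 5% CO2. CellPathfinder machine-learning gating divided cells into Hoechst high-intensity objects or normal cells, normal cells into healthy, pyknosed or fragmented nuclei, and pyknosed cells into mitotic or apoptotic. Tubulin, mitochondrial-mass and membrane-permeability phenotypes are per cents of healthy-nucleus cells.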

[1] = 12 h, 1 µM, compound concentration 1 uM
[2] = 12 h, 10 µM, compound concentration 10 uM
[3] = 24 h, 1 µM, compound concentration 1 uM
[4] = 24 h, 10 µM, compound concentration 10 uM
[5] = 48 h, 1 µM, compound concentration 1 uM
[6] = 48 h, 10 µM, compound concentration 10 uM

Which results are given for `Cn1ncc(NC(=O)c2nc(-c3c(F)cccc3F)sc2N)c1N1CC[C@@H](N)[C@H](F)CC1`?
Population Apoptotic (%) [1]: 55% and 77%; Population Healthy Nuclei (%) [1]: 46% and 79%; Population Hoechst High Intensity Objects (%) [1]: 0%; Population Mitochondria Different-Phenotype (%) [1]: 0%; Population Normal (%) [1]: 100%; Population Pyknosed Nuclei (%) [1]: 19%; Population Tubulin-Different-Phenotype (%) [1]: 50% and 77%; Population Apoptotic (%) [2]: 73% and 69%; Population Healthy Nuclei (%) [2]: 22% and 53%; Population Hoechst High Intensity Objects (%) [2]: 0%; Population Mitochondria Different-Phenotype (%) [2]: 0% and 18%; Population Normal (%) [2]: 98% and 99%; Population Pyknosed Nuclei (%) [2]: 44% and 24%; Population Tubulin-Different-Phenotype (%) [2]: 38% and 39%; Population Apoptotic (%) [3]: 50% and 89%; Population Healthy Nuclei (%) [3]: 48% and 85%; Population Hoechst High Intensity Objects (%) [3]: 0%; Population Mitochondria Different-Phenotype (%) [3]: 8%; Population Normal (%) [3]: 100% and 99%; Population Pyknosed Nuclei (%) [3]: 16% and 7%; Population Tubulin-Different-Phenotype (%) [3]: 62% and 80%; Population Apoptotic (%) [4]: 90% and 86%; Population Mitochondria Different-Phenotype (%) [4]: 33%; Population Normal (%) [4]: 98% and 100%; Population Pyknosed Nuclei (%) [4]: 49% and 31%; Population Tubulin-Different-Phenotype (%) [4]: 33% and 56%; Total Cell Count [4]: 64 and 190; Population Apoptotic (%) [5]: 84% and 66%; Population Healthy Nuclei (%) [5]: 90% and 65%; Population Hoechst High Intensity Objects (%) [5]: 0%; Population Mitochondria Different-Phenotype (%) [5]: 7%; Population Normal (%) [5]: 100%; Population Pyknosed Nuclei (%) [5]: 5%; Population Tubulin-Different-Phenotype (%) [5]: 84% and 49%; Population Apoptotic (%) [6]: 96% and 93%; Population Healthy Nuclei (%) [6]: 21% and 44%; Population Hoechst High Intensity Objects (%) [6]: 0%; Population Mitochondria Different-Phenotype (%) [6]: 25% and 19%; Population Normal (%) [6]: 100%; Population Pyknosed Nuclei (%) [6]: 53% and 36%; Population Tubulin-Different-Phenotype (%) [6]: 41% and 57%

`Cn1cc(-n2cnc3c(NCc4nc5cc(Cl)c(Cl)cc5[nH]4)nc(N4CCOCC4)nc32)cn1` was tested. Which “Population Apoptotic (%)” value [1] did it give?
Its value is 41% and 88%.

And the “Population Healthy Nuclei (%)” value [1]?
Its value is 36% and 71%.

What about the “Population Hoechst High Intensity Objects (%)” value [1] of the same compound?
Its value is 0%.

What about the “Population Membrane Permeable-Phenotype (%)” value [1] of the same compound?
Its value is 5% and 7%.

And the “Population Mitochondria Different-Phenotype (%)” value [1]?
The value was 0% and 8%.

What about the “Population Normal (%)” value [1] of the same compound?
Its value is 100%.

What about the “Population Pyknosed Nuclei (%)” value [1] of the same compound?
The value was 36% and 24%.

And the “Population Tubulin-Different-Phenotype (%)” value [1]?
The value was 58% and 50%.

What about the “Population Apoptotic (%)” value [2] of the same compound?
The value was 62% and 75%.

And the “Population Hoechst High Intensity Objects (%)” value [2]?
Its value is 0%.

And the “Population Membrane Permeable-Phenotype (%)” value [2]?
Its value is 33% and 23%.

What about the “Population Mitochondria Different-Phenotype (%)” value [2] of the same compound?
The value was 16% and 37%.

What about the “Population Mitotic Cells (%)” value [2] of the same compound?
Its value is 37% and 24%.

And the “Population Normal (%)” value [2]?
The value was 100%.

What about the “Population Pyknosed Nuclei (%)” value [2] of the same compound?
Its value is 39% and 28%.

And the “Population Tubulin-Different-Phenotype (%)” value [2]?
Its value is 66% and 73%.

And the “Population Apoptotic (%)” value [3]?
Its value is 96% and 80%.

What about the “Population Fragmented Nuclei (%)” value [3] of the same compound?
Its value is 9% and 21%.

And the “Population Healthy Nuclei (%)” value [3]?
Its value is 11% and 13%.

And the “Population Hoechst High Intensity Objects (%)” value [3]?
The value was 1% and 7%.

And the “Population Membrane Permeable-Phenotype (%)” value [3]?
The value was 18% and 0%.

What about the “Population Normal (%)” value [3] of the same compound?
Its value is 98% and 92%.

And the “Population Pyknosed Nuclei (%)” value [3]?
The value was 79% and 65%.

And the “Population Tubulin-Different-Phenotype (%)” value [3]?
The value was 50% and 80%.

And the “Population Apoptotic (%)” value [4]?
Its value is 94% and 95%.

What about the “Population Hoechst High Intensity Objects (%)” value [4] of the same compound?
The value was 1% and 0%.

And the “Population Mitotic Cells (%)” value [4]?
The value was 5% and 4%.

And the “Population Normal (%)” value [4]?
The value was 98% and 100%.

What about the “Population Pyknosed Nuclei (%)” value [4] of the same compound?
The value was 64% and 61%.

And the “Population Tubulin-Different-Phenotype (%)” value [4]?
The value was 89% and 33%.

What about the “Population Apoptotic (%)” value [5] of the same compound?
The value was 100% and 86%.

What about the “Population Fragmented Nuclei (%)” value [5] of the same compound?
Its value is 10% and 16%.

What about the “Population Healthy Nuclei (%)” value [5] of the same compound?
The value was 4% and 0%.

What about the “Population Hoechst High Intensity Objects (%)” value [5] of the same compound?
The value was 2% and 7%.

What about the “Population Mitotic Cells (%)” value [5] of the same compound?
The value was 0% and 13%.

And the “Population Normal (%)” value [5]?
Its value is 97% and 92%.

And the “Population Pyknosed Nuclei (%)” value [5]?
The value was 85% and 83%.

And the “Population Apoptotic (%)” value [6]?
The value was 94% and 92%.

And the “Population Healthy Nuclei (%)” value [6]?
Its value is 10% and 5%.

What about the “Population Hoechst High Intensity Objects (%)” value [6] of the same compound?
The value was 0% and 1%.

What about the “Population Membrane Permeable-Phenotype (%)” value [6] of the same compound?
The value was 100% and 57%.

And the “Population Mitochondria Different-Phenotype (%)” value [6]?
Its value is 100% and 57%.

And the “Population Mitotic Cells (%)” value [6]?
Its value is 5% and 7%.

What about the “Population Normal (%)” value [6] of the same compound?
Its value is 100% and 98%.

And the “Population Pyknosed Nuclei (%)” value [6]?
The value was 44% and 85%.

What about the “Population Tubulin-Different-Phenotype (%)” value [6] of the same compound?
Its value is 100% and 85%.
